# The list is not random: actives were taken first. Their share in the collection is about 1.5%.
# TNF death inh: TNF-alpha cell death inhibition in Jurkat FADD-/- cells. Jurkat FADD-/- TNF necroptosis rescue, ATP luminescence, 24 h; 0 = TNF only, 100 = no-TNF cells. activation (protection from cell death), % at 10 µM. actives 0.068% (n = 220,000);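 active means activation, meaning protection from cell death, of at least 50% relative to plate controls; inactive means activation below 50%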;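 further: necroptosis triggered by 40 ng/mL TNF-alpha added together with compound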
# S1P4 agonist: agonists of human S1P4 receptor; S1P4-expressing cell line, agonist reporter assay; actives 0.35% (n = 220,000); activation, % at 4.98 µM; AID 1509; O95977; in the data active means activation above about 11%;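 further: 0% = DMSO vehicle and 100% = reference agonist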
# Target sequence (O95977 whole entry, looked up): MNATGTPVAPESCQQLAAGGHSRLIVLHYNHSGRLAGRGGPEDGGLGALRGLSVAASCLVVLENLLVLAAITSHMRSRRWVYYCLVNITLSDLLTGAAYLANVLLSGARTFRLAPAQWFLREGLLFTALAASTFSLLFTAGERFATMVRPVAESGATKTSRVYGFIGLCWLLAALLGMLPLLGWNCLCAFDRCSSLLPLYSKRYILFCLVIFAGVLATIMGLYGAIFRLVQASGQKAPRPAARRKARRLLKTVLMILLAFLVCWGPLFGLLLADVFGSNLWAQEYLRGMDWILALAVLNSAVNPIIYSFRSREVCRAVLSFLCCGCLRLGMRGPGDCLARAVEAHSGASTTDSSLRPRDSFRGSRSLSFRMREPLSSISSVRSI
# S1P4 antagonist: human S1P4 receptor antagonism | S1P4-expressing cells, antagonist mode, reporter read-out | inhibition, % at 4.98 µM | actives 0.26% (n = 220,000); in the data active means inhibition above about 29%;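 further: 0% = wells stimulated with agonist and 100% = vehicle wells without agonist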
# Dynein transport: dynein cargo transport inhibition; z-score, hits read low; 3617.4 mouse cells, GR-EGFP nuclear translocation imaging; test concentration mostly 20 µM; stimulated with dexamethasone, 1 µM; stronger effect = lower value; AID 1381; actives 0.47% (n = 220,000);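 active means plate z-score of nuclear minus cytoplasmic receptor signal below a set negative limit, without overly bright fluorescence or cell loss, cut at about -3.5 in these data, passing the limit was not always enough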;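 further: z-score of nuclear minus cytoplasmic ring GR-EGFP intensity difference per well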
#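 Buffer or medium: tet-free, stripped-serum medium; Also added: dexamethasone, 1.0 µM final; Technique: high-content fluorescence imaging after fixation; Times: 48 h induction, 1 h compound, 30 min dex at 37 °C; Read-out: per-cell GR-EGFP intensity, nucleus versus surrounding cytoplasmic ring, well-averaged.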
# zVAD death inh: L929 zVAD cell death inhibition. L929 zVAD necroptosis rescue, ATP luminescence, 24 h; with zVAD 60 µM. viability rescue, % at 10 µM. actives 0.38% (n = 220,000);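 active means activation, scaled between plate controls, above about 75%, limit read from the data; inactive means activation under that limit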;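 further: 0% = zVAD with DMSO and 100% = DMSO alone without zVAD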
# Tb hexokinase: T. brucei hexokinase 1 inhibition; AID 1430; inhibition, % at 10 µM; actives 0.11% (n = 220,000); recombinant TbHK1, G6PDH-coupled NADH A340;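 active means inhibition of 50% or more in the single-dose primary screen; inactive means inhibition below 50%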
# Dynein confirm: dynein cargo transport inhibition, confirmation; shares compounds with Dynein transport; 3617.4 GR-EGFP nuclear translocation imaging, dexamethasone-induced; calls only at 20 µM; actives 69% (n = 1,000);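 active means inhibition of receptor movement into the nucleus at or above a set limit in both runs, with normal cell brightness and cell count; inconclusive means limit reached in only one run, brightness and count normal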;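 further: dexamethasone at 1 µM final in well for 30 min; nuclear minus cytoplasmic GR-EGFP mean intensity difference in channel 2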
# Numbers without * were called inactive; i = inactive; u = inconclusive; x = no result given; + = active, no number.
SMILES,TNF death inh,S1P4 agonist,S1P4 antagonist,Dynein transport,zVAD death inh,Tb hexokinase,Dynein confirm
O=C(c1nnsc1S(=O)c1ccc(Cl)cc1)N1CCOCC1 (configuration not stated),-12,-1,15,-4.8*,28,-6,+
CC(C)N1C(=O)C(Cc2nc3ccccc3c(=O)n2-c2ccccc2)c2ccccc21 (configuration not stated),-2,0,-12,0.33,0,1,x
COc1ccc(CN=Cc2[nH]c3ccc(Br)c(Cl)c3c2O)cc1,-15,-1,-8,-5*,0,0,+
Cc1nc(SCC(=O)N(C)C2CCCCC2)[nH]c(=O)c1Cc1ccccc1,0,1,-4,-0.3,0,0,x
CCOC(=O)c1c(NC(=O)CCl)sc(CN(C)C)c1-c1ccccc1,-1,4,-3,-5.2*,-3,0,+
CC(C)N1C/C(=C/c2cccnc2)C(=O)/C(=C/c2cccnc2)C1,28,0,-12,-4.2*,7,-22,+
Cc1noc(C)c1C(=O)NC(C)c1ccc(Cl)cc1Cl (configuration not stated),-1,0,-6,-0.37,0,6,x
CCOC(=S)SCC(=O)Nc1nc(C)c(C)s1,-13,2,-7,-3.9*,16,-6,+
CCOCC(=O)Nc1ccc2c(c1)OCCO2,1,2,-17,0.62,0,-7,x
CC(C)N1C(=O)/C(=C/c2nc3ccccc3c(=O)n2-c2ccccc2)c2ccccc21,-15,0,12,-4.1*,0,-11,+
COc1ccc(-c2cc(C(F)(F)F)nc(S(=O)(=O)CCCC(=O)Nc3cc(C)on3)n2)cc1OC,-14,-2,29,-5*,51,-20,+
CS(=O)(=O)c1sc(C#N)c2c1C(=O)CC(c1ccccc1)C2 (configuration not stated),-31,0,15,-3.8*,22,-7,u
Cc1cccc(NC(=O)CCC(=O)OCC(=O)c2ccc(Oc3ccc([N+](=O)[O-])cc3)cc2)c1,-1,0,-13,-4.4*,1,-2,u
CCCC(c1nnnn1C(C)(C)C)N1CCN(C(=O)c2ccco2)CC1 (configuration not stated),0,2,-1,-0.76,0,-4,x
O=C(NCC(c1ccco1)N1CCN(c2ccccc2)CC1)OCc1ccccc1 (configuration not stated),0,0,7,3,-1,2,x
CCOC(CNC(=O)c1ccc2c(c1)ncn2-c1cccc(F)c1)OCC,1,0,3,-0.24,69,2,x
Cc1cc(-c2nnc(-c3ccccc3)c(-c3ccccc3)n2)c(C)o1,-2,0,7,-3.7*,0,-21,i
CCN(CCNCC(O)COCc1ccc(Cl)cc1)c1cccc(C)c1 (configuration not stated),7,-1,-9,0.68,0,3,x
CC1(C)CC(=O)C2=C(C1)OC(N)=C(C#N)C2C#Cc1ccccc1 (configuration not stated),-13,3,-10,-5.4*,0,-2,+
O=C(Nc1ccccc1O)c1csc2c1CCCC2,-1,-1,8,0.84,0,0,x
O=C(CCn1c(=O)sc2ccccc21)NC1=NCCS1,-1,2,-6,-0.22,0,4,x
Cc1cccn2c(=O)c(C=O)c(Cl)nc12,1,0,-5,-5.9*,48,-19,+
C#CC(=O)N(c1cc(OC)ccc1OC)C(C(=O)NC1CCCC1)c1cccs1 (configuration not stated),-28,0,29,-5.1*,0,3,+
CC(Sc1nc(-c2ccco2)nc2c1c(=O)n(C)c(=O)n2C)C(=O)O (configuration not stated),-1,0,-11,-1.1,2,-60,x
CC1OC(OC2C(OC3C(O[C@H]4CC[C@]5(C)C6C=C[C@]78OC[C@@]9(CC[C@@H](C)[C@H](C)C97)[C@H](O)C[C@@]8(C)[C@]6(C)CC[C@H]5C4(C)C)OC(C)C(O)C3O)OC(CO)C(O)C2O)C(O)C(O)C1O (some centres not stated),-18,x,x,-3.9*,-1,-25,i
O=C(Cn1c(CO)nc2ccccc21)NCc1ccc2c(c1)OCO2,0,-1,-5,0.47,0,-5,x

# Bioassay records deposited in PubChem BioAssay by several laboratories.
